Results taken from ChEMBL document CHEMBL4270598, “Synthesis and discovery of a drug candidate for treatment of idiopathic pulmonary fibrosis through inhibition of TGF-β1 pathway” (Eur J Med Chem, 2018).
The source made the active and inactive calls. The calls are words filed in the database; no cut-off is given here.

How the values were obtained:
Mus musculus [1] = assay: In vivo inhibition of TGF-beta1/smad3 signaling pathway in bleomycin-induced pulmonary fibrosis in C57BL/6 mouse model assessed as decrease in smad3 phosphorylation in lung tissue at 100 mg/kg, po qd administered from day 7 to 14 by Western blot analysis; format: functional, organism-based
[2] = Half life in Sprague-Dawley rat at 150 mg/kg, po by LC-MS/MS analysis; format: ADME, organism-based; conditions: in vivo
Procedure, shortened: (§1)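 Male Sprague-Dawley rats (220-350 g) given a single dose, IV 30 mg/kg or PO 150 mg/kg. Heparinized blood sampled at 2 min-8 h (IV) or 5 min-12 h (PO). Plasma protein-precipitated with acetonitrile/MeOH containing buspirone internal standard. Drug quantified by LC/MS-MS, parameters from non-compartmental analysis. n = 5 per curve.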

[3] = Stability in rat plasma assessed as parent compound remaining after 3 hrs by LC-MS/MS analysis; format: ADME, cell-free; conditions: read-out: Stability
Procedure, shortened: (§2)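 Compound solution (1 mM stock) added 1:100 into blank plasma and incubated at 37 °C for up to 12 h. Aliquots quenched in acetonitrile/MeOH with buspirone internal standard and centrifuged. Parent compound and released products quantified by LC/MS-MS.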

[4] = Cmax in Sprague-Dawley rat at 150 mg/kg, po by LC-MS/MS analysis; format: ADME, organism-based; set-up: dose 150 mg/kg, route oral; conditions: in vivo; procedure, shortened: as §1
Mus musculus [5] = assay: Antifibrotic activity in bleomycin-induced pulmonary fibrosis in C57BL/6 mouse model assessed as decrease in collagen content in lung at 100 mg/kg, po qd administered from day 7 to 14 by spectrophotometric method; format: functional, organism-based
Procedure, shortened: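 Bleomycin model as above: 2 U/kg intratracheal in male C57BL/6 mice, 100 mg/kg daily from day 7 to day 14. Right lungs collected at day 14, dried and acid-hydrolysed, filtered, and pH adjusted to 6.5-8.0. Hydroxyproline then measured by chloramine-T spectrophotometry.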

[6] = molecular target: T1, Transforming growth factor beta-1 proprotein/Mothers against decapentaplegic homolog 3 (Mus musculus) (UniProt P04202+Q8BUN5); assay: Inhibition of TGF-beta1/smad3 signaling pathway in mouse NIH/3T3 cells after 18 hrs by CAGA-luciferase reporter gene assay; format: cell-based
T1 sequence (P04202 279-390 limits assumed): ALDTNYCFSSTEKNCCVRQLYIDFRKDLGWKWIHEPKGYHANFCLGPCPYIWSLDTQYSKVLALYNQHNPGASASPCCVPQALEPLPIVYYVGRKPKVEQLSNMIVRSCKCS
T1 sequence (Q8BUN5 2-425 partner limits assumed): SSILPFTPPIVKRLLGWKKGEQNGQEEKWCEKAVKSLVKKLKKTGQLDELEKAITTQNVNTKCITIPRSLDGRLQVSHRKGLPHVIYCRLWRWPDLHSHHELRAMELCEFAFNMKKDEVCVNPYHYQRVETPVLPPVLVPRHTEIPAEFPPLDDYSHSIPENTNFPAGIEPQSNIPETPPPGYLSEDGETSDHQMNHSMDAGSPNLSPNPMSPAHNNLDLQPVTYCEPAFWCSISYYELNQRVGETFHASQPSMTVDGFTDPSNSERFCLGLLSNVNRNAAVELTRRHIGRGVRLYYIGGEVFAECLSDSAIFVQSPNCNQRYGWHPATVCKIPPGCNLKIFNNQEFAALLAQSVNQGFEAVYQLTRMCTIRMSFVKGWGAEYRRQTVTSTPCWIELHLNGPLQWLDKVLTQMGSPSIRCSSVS

[7] = Oral bioavailability in Sprague-Dawley rat at 150 mg/kg by LC-MS/MS analysis; format: ADME, organism-based; conditions: in vivo; procedure, shortened: as §1
Mus musculus [8] = assay: In vivo inhibition of TGF-beta1/smad3 signaling pathway in bleomycin-induced pulmonary fibrosis in C57BL/6 mouse model assessed as decrease in Col1 level in lung tissue at 100 mg/kg, po qd administered from day 7 to 14 by immunohistochemical analysis; format: functional, organism-based
Procedure, shortened: (§3)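 Lungs from bleomycin-challenged C57BL/6 mice (2 U/kg intratracheal; 100 mg/kg daily, days 7-14) were paraffin-embedded and dewaxed. Citrate (0.01 M) microwave antigen retrieval, then 5% serum block. Primary antibodies overnight at 4 °C: α-SMA 1:200, collagen I 1:100, p-Smad3 1:50. Secondary antibody 1 h at room temperature, then hematoxylin counterstain and microscopy.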

[9] = Cmax in Sprague-Dawley rat at 30 mg/kg, iv by LC-MS/MS analysis; format: ADME, organism-based; set-up: dose 30 mg/kg, route intravenous; conditions: in vivo; procedure, shortened: as §1
Mus musculus [10] = assay: In vivo inhibition of TGF-beta1/smad3 signaling pathway in bleomycin-induced pulmonary fibrosis in C57BL/6 mouse model assessed as decrease in smad3 phosphorylation level in lung tissue at 100 mg/kg, po qd administered from day 7 to 14 by immunohistochemical analysis; format: functional, organism-based; procedure, shortened: as §3
[11] = Tmax in Sprague-Dawley rat at 150 mg/kg, po by LC-MS/MS analysis; format: ADME, organism-based; conditions: in vivo; procedure, shortened: as §1
[12] = Tmax in Sprague-Dawley rat at 30 mg/kg, iv by LC-MS/MS analysis; format: ADME, organism-based; conditions: in vivo; procedure, shortened: as §1
[13] = molecular target: T1, Transforming growth factor beta-1 proprotein/Mothers against decapentaplegic homolog 3 (Mus musculus); assay: Inhibition of TGF-beta1/smad3 signaling pathway in mouse NIH/3T3 cells assessed as decrease in ECM production at 10 uM after 24 hrs; format: cell-based
Mus musculus [14] = assay: In vivo inhibition of TGF-beta1/smad3 signaling pathway in bleomycin-induced pulmonary fibrosis in C57BL/6 mouse model assessed as decrease in alpha-SMA level in lung tissue at 100 mg/kg, po qd administered from day 7 to 14 by immunohistochemical analysis; format: functional, organism-based; procedure, shortened: as §3
Rattus norvegicus [15] = assay: AUC (0 to t) in Sprague-Dawley rat at 150 mg/kg, po by LC-MS/MS analysis; format: ADME, organism-based; conditions: in vivo; procedure, shortened: as §1
[16] = molecular target: T1, Transforming growth factor beta-1 proprotein/Mothers against decapentaplegic homolog 3 (Mus musculus); assay: Inhibition of TGF-beta1/smad3 signaling pathway in mouse NIH/3T3 cell extract assessed as decrease in Smad3 phosphorylation at 10 uM after 30 mins by Western blot analysis; format: protein assay
Rattus norvegicus [17] = assay: AUC (0 to t) in Sprague-Dawley rat at 30 mg/kg, iv by LC-MS/MS analysis; format: ADME, organism-based; conditions: in vivo; procedure, shortened: as §1
Mus musculus [18] = assay: In vivo inhibition of TGF-beta1/smad3 signaling pathway in bleomycin-induced pulmonary fibrosis in C57BL/6 mouse model assessed as decrease in Col1 protein expression level in lung tissue at 100 mg/kg, po qd administered from day 7 to 14 by Western blot analysis; format: functional, organism-based
[19] = molecular target: T1, Transforming growth factor beta-1 proprotein/Mothers against decapentaplegic homolog 3 (Mus musculus); assay: Inhibition of TGF-beta1/smad3 signaling pathway in mouse NIH/3T3 cell extract assessed as decrease in alpha-SMA protein expression at 10 uM after 24 hrs by Western blot analysis
Mus musculus [20] = assay: Toxicity in C57/BL6 mouse assessed as mouse survival at 2 g/kg administered orally via gavage daily as single dose for 7 days; format: organism-based; conditions: in vivo, po, 2000 mg/kg, 168 h
Procedure, shortened: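 C57BL/6 mice, 20-22 g, dosed by oral gavage once daily at 2 g/kg for 7 days, n = 10; survival recorded.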

[21] = Half life in Sprague-Dawley rat at 30 mg/kg, iv by LC-MS/MS analysis; format: ADME, organism-based; conditions: in vivo; procedure, shortened: as §1
[22] = molecular target: T2, Transforming growth factor beta-1 proprotein/Mothers against decapentaplegic homolog 3 (Homo sapiens) (UniProt P84022+P01137); assay: Inhibition of TGF-beta1/smad3 signaling pathway in human HFL cells assessed as decrease in smad3 phosphorylation at 10 uM after 30 mins by Western blot analysis; format: cell-based
T2 sequence (P01137 whole entry, looked up): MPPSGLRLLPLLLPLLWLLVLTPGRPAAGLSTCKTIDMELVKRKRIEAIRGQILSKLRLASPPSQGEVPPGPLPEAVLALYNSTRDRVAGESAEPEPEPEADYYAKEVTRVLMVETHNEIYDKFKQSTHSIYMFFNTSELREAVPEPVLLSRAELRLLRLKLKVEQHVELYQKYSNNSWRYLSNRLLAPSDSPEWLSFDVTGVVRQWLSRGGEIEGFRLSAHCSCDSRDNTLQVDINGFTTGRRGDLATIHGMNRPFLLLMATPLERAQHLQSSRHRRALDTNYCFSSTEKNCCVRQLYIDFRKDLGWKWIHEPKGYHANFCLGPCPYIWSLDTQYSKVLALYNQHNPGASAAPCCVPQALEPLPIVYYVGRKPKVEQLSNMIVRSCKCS
T2 sequence (P84022 whole entry, looked up): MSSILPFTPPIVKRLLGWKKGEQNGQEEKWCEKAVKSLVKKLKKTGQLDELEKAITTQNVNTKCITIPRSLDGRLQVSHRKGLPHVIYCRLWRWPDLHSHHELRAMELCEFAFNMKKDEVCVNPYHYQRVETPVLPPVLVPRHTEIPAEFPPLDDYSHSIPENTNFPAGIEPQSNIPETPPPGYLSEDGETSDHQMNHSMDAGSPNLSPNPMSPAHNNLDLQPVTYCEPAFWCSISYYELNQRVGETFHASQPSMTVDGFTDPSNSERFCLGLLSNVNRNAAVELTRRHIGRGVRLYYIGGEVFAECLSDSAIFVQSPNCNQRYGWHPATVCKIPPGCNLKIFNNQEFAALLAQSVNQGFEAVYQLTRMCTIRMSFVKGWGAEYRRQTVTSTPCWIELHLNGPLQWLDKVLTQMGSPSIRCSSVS
Procedure, shortened: (§4)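 HFL1 human lung fibroblasts given TGF-β1 (5 ng/mL) with or without compound at 10 µM: 24 h for α-SMA (cell lysate) and collagen I (medium), 30 min for p-Smad3. RIPA lysis with phosphatase inhibitor, then Western blot. Band density normalized to β-actin. n=3.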

Rattus norvegicus [23] = assay: AUC (0 to infinity) in Sprague-Dawley rat at 30 mg/kg, iv by LC-MS/MS analysis; format: ADME, organism-based; set-up: dose 30 mg/kg, time infinity, route intravenous; conditions: in vivo; procedure, shortened: as §1
[24] = molecular target: T2, Transforming growth factor beta-1 proprotein/Mothers against decapentaplegic homolog 3 (Homo sapiens); assay: Inhibition of TGF-beta1/smad3 signaling pathway in human HFL cell extract assessed as decrease in alpha-SMA protein expression at 10 uM after 24 hrs by Western blot analysis; procedure, shortened: as §4
Mus musculus [25] = assay: Toxicity in C57/BL6 mouse assessed as mouse survival at 1 to 5 g/kg administered orally via gavage as single dose; format: organism-based; conditions: in vivo, po
Procedure, shortened: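 Male-unspecified C57BL/6 mice, 20-22 g; single oral gavage dose at 1, 2, 3, 4 and 5 g/kg, n = 10; survival recorded.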

Mus musculus [26] = assay: Antifibrotic activity in bleomycin-induced pulmonary fibrosis in C57BL/6 mouse model assessed as fibrotic area in lungs at 100 mg/kg, po qd administered from day 7 to 14 by hematoxylin-eosin staining based fluorescence microscopy; format: functional
Procedure, shortened: (§5)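 Male C57BL/6 mice (7-8 weeks, n=5/group) given intratracheal bleomycin 2 U/kg under chloral hydrate anaesthesia. Dosing at 100 mg/kg daily from day 7 to day 14, sacrifice at day 14. Left lungs formalin-fixed, paraffin-embedded, 5 µm sections HE-stained. Fibrosis ratio taken as fibrotic-region pixels over total lung pixels.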

[27] = molecular target: T2, Transforming growth factor beta-1 proprotein/Mothers against decapentaplegic homolog 3 (Homo sapiens); assay: Inhibition of TGF-beta1/smad3 signaling pathway in human HFL cells assessed as decrease in Col1 protein expression level at 10 uM after 24 hrs by Western blot analysis; format: cell-based; procedure, shortened: as §4
Rattus norvegicus [28] = assay: AUC (0 to infinity) in Sprague-Dawley rat at 150 mg/kg, po by LC-MS/MS analysis; format: ADME, organism-based; set-up: dose 150 mg/kg, time infinity, route oral; conditions: in vivo; procedure, shortened: as §1
[29] = Drug metabolism in rat plasma assessed as (3aR,4aR,5R,6R,8aR,9aR)-6-Hydroxy-8a-methyl-3-methylenedecahydro-2H-spiro[naphtho[2,3-b]furan-5,2'-oxiran]-2-one formation after 12 hrs by LC-MS/MS analysis; format: ADME, cell-free; procedure, shortened: as §2
Mus musculus [30] = assay: Antifibrotic activity in bleomycin-induced pulmonary fibrosis in C57BL/6 mouse model assessed as decrease in ECM production at 100 mg/kg, po qd administered from day 7 to 14 by hematoxylin-eosin staining based fluorescence microscopy; format: functional, organism-based; procedure, shortened: as §5
Mus musculus [31] = assay: Toxicity in C57/BL6 mouse assessed as appearance of systemic symptoms at 2 g/kg administered orally via gavage daily as single dose for 30 days; format: organism-based; conditions: in vivo, po, 2000 mg/kg, 720 h
Procedure, shortened: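 C57BL/6 mice given compound by oral gavage at 2 g/kg once daily for 30 days (n=10) and observed for systemic symptoms and deaths.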

[32] = Drug metabolism in rat plasma assessed as (1aR,2S,5aR,6aR,9aR,9bS)-2,5a-Dimethyl-9-methyleneoctahydro-2H-oxireno[2',3':4,4a]naphtho[2,3-b]furan-8(9H)-one formation after 12 hrs by LC-MS/MS analysis; format: ADME, cell-free; procedure, shortened: as §2

Which inhibition (Mus musculus [1]) does the source give for CN(C)C[C@@H]1C(=O)O[C@@H]2C[C@@]3(C)CC[C@@H](O)[C@]4(CO4)[C@@H]3C[C@H]12.O=C(O)/C=C/C(=O)O here?
The inhibition was “Active”.

What about the half-life [2] of the same compound?
Its half-life is 121 min.

What about the remaining at 3 h [3] of the same compound?
Its remaining at 3 h is over 50%.

What about the Cmax [4] of the same compound?
The Cmax was 62300 ng/mL.

What about the Activity (Mus musculus [5]) of the same compound?
The Activity was “Active”.

And the inhibition [6]?
The inhibition was “Dose-dependent effect”.

And the bioavailability [7]?
The bioavailability was 78%.

What about the inhibition (Mus musculus [8]) of the same compound?
The inhibition was “Active”.

And the Cmax [9]?
The Cmax was 22700 ng/mL.

What about the inhibition (Mus musculus [10]) of the same compound?
The inhibition was “Active”.

And the Tmax [11]?
Its Tmax is 42 min.

What about the Tmax [12] of the same compound?
Its Tmax is 17 min.

What about the inhibition [13] of the same compound?
Its inhibition is “Active”.

What about the inhibition (Mus musculus [14]) of the same compound?
Its inhibition is “Active”.

What about the AUCt (Rattus norvegicus [15]) of the same compound?
The AUCt was 171000 ng·h/mL.

What about the inhibition [16] of the same compound?
Its inhibition is “Active”.

What about the AUCt (Rattus norvegicus [17]) of the same compound?
Its AUCt is 43800 ng·h/mL.

And the inhibition (Mus musculus [18])?
Its inhibition is “Active”.

What about the inhibition [19] of the same compound?
Its inhibition is “Active”.

What about the Activity (Mus musculus [20]) of the same compound?
Its Activity is “Non-Toxic”.

What about the half-life [21] of the same compound?
The half-life was 81 min.

And the inhibition [22]?
Its inhibition is “Active”.

And the AUC (Rattus norvegicus [23])?
The AUC was 44900 ng·h/mL.

What about the inhibition [24] of the same compound?
The inhibition was “Active”.

What about the Activity (Mus musculus [25]) of the same compound?
Its Activity is “Non-Toxic”.

What about the Activity (Mus musculus [26]) of the same compound?
Its Activity is 60.5%.

And the inhibition [27]?
The inhibition was “Active”.

What about the AUC (Rattus norvegicus [28]) of the same compound?
The AUC was 174000 ng·h/mL.

What about the Drug metabolism [29] of the same compound?
The Drug metabolism was “Metabolite_Detected”.

And the Activity (Mus musculus [30])?
The Activity was “Active”.

What does the source list for C[C@H]1CCC[C@]2(C)C[C@H]3OC(=O)[C@@H](CN(C)C)[C@H]3[C@@H]3O[C@@]132.O=C(O)/C=C/C(=O)O?
inhibition (Mus musculus [1]): Active; half-life [2]: 85 min; remaining at 3 h [3]: > 50%; Cmax [4]: 18500 ng/mL; Activity (Mus musculus [5]): Active; inhibition [6]: Dose-dependent effect; bioavailability [7]: 75%; inhibition (Mus musculus [8]): Active; Activity (Mus musculus [31]): Non-Toxic; Cmax [9]: 17500 ng/mL; Drug metabolism [32]: Metabolite_Detected; inhibition (Mus musculus [10]): Active; Tmax [11]: 30 min; Tmax [12]: 2 min; inhibition [13]: Active; inhibition (Mus musculus [14]): Active; AUCt (Rattus norvegicus [15]): 37600 ng·h/mL; inhibition [16]: Active; AUCt (Rattus norvegicus [17]): 10000 ng·h/mL; inhibition (Mus musculus [18]): Active; inhibition [19]: Active; Activity (Mus musculus [20]): Non-Toxic; half-life [21]: 73 min; inhibition [22]: Active; AUC (Rattus norvegicus [23]): 10000 ng·h/mL; inhibition [24]: Active; Activity (Mus musculus [25]): Non-Toxic; Activity (Mus musculus [26]): 71.8%; inhibition [27]: Active; AUC (Rattus norvegicus [28]): 37800 ng·h/mL; Activity (Mus musculus [30]): Active
